Results published in ChEMBL document CHEMBL2311307, “Polymethoxyflavones as agents that prevent formation of cataract: nobiletin congeners show potent growth inhibitory effects in human lens epithelial cells” (Bioorg Med Chem Lett, 2013).
Activity calls are given as the source filed them. The calls are words filed in the database; no cut-off is given here.

Tests used:
[1] = Growth inhibition of human SRA 01/04 cells at 32 uM after 4 days by Alamar blue assay; format: functional; details: 96 h, read-out: GI
How it was run: (§1)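 SRA01/04 human lens epithelial cells grown in DMEM with 20% heat-inactivated FBS plus penicillin/streptomycin/neomycin, 37 °C, 5% CO₂. Seeded at 3 × 10³ cells/well and treated in DMEM with varied flavonoid concentrations for up to 4 days. Alamar Blue added for the final 2 h, fluorescence read at ex 530/em 590 nm. Inhibition taken from the day 4 minus day 0 fluorescence change, treated versus control. n = 4, mean ± SD.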

[2] = […] human SRA 01/04 cells assessed as inhibition of PMA-induced proMMP9 expression after 24 hrs by gelatin zymographic analysis; format: functional, cell-based
[3] = Growth inhibition of human SRA 01/04 cells at 64 uM after 4 days by Alamar blue assay; format: functional; details: 96 h, read-out: GI; how it was run: as §1
Homo sapiens [4] = species on record: Homo sapiens; assay: Growth inhibition of human SRA 01/04 cells assessed as reduction in PCNA expression at 64 uM after 4 days by Western blot analysis; format: functional
How it was run: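 SRA01/04 cells plated at 2 × 10⁵ cells/dish, then harvested and lysed in RIPA buffer (pH 7.5 Tris–HCl, with orthovanadate, PMSF and protease inhibitors). 7 µg protein run on 12.5% SDS-PAGE and transferred to PVDF. Probed overnight at 4 °C with mouse anti-PCNA or anti-β-actin, then alkaline phosphatase secondary for 1 h at room temperature. Bands developed with BCIP/NBT.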

Homo sapiens [5] = species on record: Homo sapiens; assay: Growth inhibition of human SRA 01/04 cells after 4 days by Alamar blue assay; format: functional; how it was run: as §1

| SMILES | inhibition of growth at 32 µM [1] [%] | further results |
| --- | --- | --- |
| COc1c(OC)c(OC)c2c(=O)cc(-c3ccc(O)c(O)c3)oc2c1OC | 26.5 |  |
| COc1c(OC)c(O)c2c(=O)cc(-c3ccc(O)cc3)oc2c1OC [XANTHOMICROL] | 42.3 |  |
| COc1cc(-c2cc(=O)c3c(O)c(OC)c(OC)c(OC)c3o2)ccc1O | 64.1 |  |
| COc1cccc(-c2cc(=O)c3c(OC)c(OC)c(OC)c(OC)c3o2)c1 | 42 |  |
| COc1c(OC)c(OC)c2c(=O)cc(-c3ccc(O)cc3)oc2c1OC | 32 |  |
| COc1cccc(OC)c1-c1cc(=O)c2c(OC)c(OC)c(OC)c(OC)c2o1 | 75.9 | IC50 [2]: > 64 µM |
| COc1ccc(-c2cc(=O)c3c(OC)c(OC)c(OC)c(OC)c3o2)cc1 [TANGERETIN] | 75.9 |  |
| COc1cc(-c2cc(=O)c3c(OC)c(OC)c(OC)c(OC)c3o2)ccc1O | 30.7 |  |
| COc1ccccc1-c1cc(=O)c2c(OC)c(OC)c(OC)c(OC)c2o1 | 23.3 |  |
| COc1cc(OC)cc(-c2cc(=O)c3c(OC)c(OC)c(OC)c(OC)c3o2)c1 | 59.9 |  |
| COc1c(OC)c(OC)c2c(=O)cc(-c3ccccc3O)oc2c1OC | 4.2 |  |
| COc1c(OC)c(OC)c2c(=O)cc(-c3c(O)cccc3O)oc2c1OC | 5.1 | IC50 [2]: 55 µM |
| COc1ccc(-c2cc(=O)c3c(O)c(OC)c(OC)c(OC)c3o2)cc1OC [5-DEMETHYLNOBILETIN] | 17.2 |  |
| COc1c(OC)c(OC)c2c(=O)cc(-c3cccc(O)c3)oc2c1OC | 18.3 |  |
| COc1c(OC)c(O)c2c(=O)cc(-c3ccccc3O)oc2c1OC | 30.7 | IC50 [2]: > 64 µM |
| COc1c(OC)c(OC)c2c(=O)cc(-c3cc(O)cc(O)c3)oc2c1OC | 11.5 |  |
| COc1ccc(-c2cc(=O)c3c(OC)c(OC)c(OC)c(OC)c3o2)cc1OC [NOBILETIN] | 47.4 | inhibition of growth at 64 µM [3]: 80%; growth inhibition (GI) (Homo sapiens [4]): Active; growth inhibition (GI) (Homo sapiens [5]): Dose-dependent effect |
